{"data": "Experimental data gathered from unrelated publications", "target": "Mitogen-activated protein kinase 3 (MAPK3, Homo sapiens, UniProt P27361)", "note": "Lines come from different studies, so protocols differ."}
{"SMILES": "N#Cc1ccc(NC(=O)Nc2ccccc2)cc1", "read-out": "cell-free assay", "technique": "competition with immobilised ligand", "concentration": "25 µM", "measurement": "remaining binding", "result": "100%"}
{"SMILES": "C[C@H]1CC[C@H](n2c3cnccc3c3cnc(Nc4ccc5c(n4)CCN(C(=O)CO)C5)nc32)CC1", "read-out": "cell-free assay", "concentration": "1 µM", "measurement": "remaining signal", "result": "100%"}
{"SMILES": "CCCCC(=O)Nc1ccc(-c2ccc3ncn(CCC)c(=O)c3c2)cn1", "read-out": "binding", "technique": "competition with immobilised ligand", "concentration": "0.5 µM", "measurement": "remaining binding", "result": "97%"}
{"SMILES": "Cc1ccc(NC(=O)c2ccnc(C(F)(F)F)c2)cc1-c1cc(OCCO)nc(N2CCOCC2)c1", "read-out": "binding", "concentration": "1 µM", "measurement": "remaining binding", "result": "100%"}
{"SMILES": "O=C(O)CCC(=O)OCCN(Cc1ccc(Oc2ccc([N+](=O)[O-])cc2)cc1)C(=O)C(Cl)Cl", "read-out": "enzyme activity", "mode": "inhibitor", "technique": "ADP detection", "concentration": "10 µM", "measurement": "inhibition", "result": "49.3%"}
{"SMILES": "C=CC(=O)N1CCC[C@@H](n2nc(-c3ccc(Oc4ccccc4)cc3)c3c(N)ncnc32)C1", "read-out": "enzyme activity", "mode": "inhibitor", "concentration": "1 µM", "measurement": "inhibition", "result": "3%"}
{"SMILES": "Cc1cc(O)c(-c2ccc([C@@H](C)CN(C)C)cc2)c2c1[nH]c(=O)c1sccc12", "read-out": "enzyme activity", "mode": "inhibitor", "concentration": "0.1 µM", "measurement": "inhibition", "result": "15.1%"}
{"SMILES": "CC#CC(=O)N1CCC[C@H]1c1nc(-c2ccc(C(=O)Nc3ccccn3)cc2)c2c(N)nccn12", "read-out": "enzyme activity", "mode": "inhibitor", "concentration": "1 µM", "measurement": "inhibition", "result": "12%"}
{"SMILES": "c1ccc(-c2ccc3c(c2)NC(C2Nc4cc(-c5ccccc5)ccc4O2)O3)cc1 (stereo not shown)", "read-out": "enzyme activity", "mode": "inhibitor", "technique": "ADP detection", "concentration": "10 µM", "measurement": "inhibition", "result": "54.7%"}
{"SMILES": "C#Cc1cc(-c2cc(Nc3nc(N[C@@H](C)c4ccc(F)cn4)ncc3Cl)n[nH]2)ccc1C=O", "read-out": "enzyme activity", "mode": "inhibitor", "concentration": "0.2 µM", "measurement": "inhibition", "result": "5.48%"}
